Assay results published in the RNAGym collection of RNA variant scans (doi:10.1126/science.aae0568).
Fewer inactive variants are shown than the library holds.

B1: tRNA (parent)
chain: GUUCCGUUGGCGUAAUGGUAACGCGUCUCCCUCCUAAGGAGAAGACUGCGGGUUCGAGUCCCGUACGGAACG

Variants of: B1
Assay: yeast fitness relative to wild type (ratio to wild type); higher = fitter; tRNA-Arg(CCU), competitive growth, 37 C, YPD
Method in brief: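 Variants of the tRNA-Arg(CCU) gene were chemically synthesised with a 3% per-site mutation rate across 69 sites and placed at the native genomic locus in Saccharomyces cerevisiae. Six parallel replicates of the pooled strains were competed in YPD at 37°C for 24 hours, and gene amplicons from the start and end populations were read by 100-nucleotide paired-end sequencing. Darwinian fitness relative to wild type was derived from changes in genotype frequencies. Genotypes required ≥ 100 starting reads, and estimates < 0.5 were set to 0.5.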

Variant | yeast fitness
A21U C31U G52A A69G | 0.706
A21U A36U C49U G52C C62A G67A | 0.616
A21U C66G | 0.513
A21U C31A G39C C62G G68A | ≤ 0.5
A21U U59A A69C | ≤ 0.5
A21G U54G | 0.575
A21G U54C | 0.937
A21G U54A | 0.575
A21U A36C G38C | ≤ 0.5
A21U C55G G68A A70C | ≤ 0.5
A21U C30G | 0.54
A21U A37U A43C C61U A70G | 0.517
A21U C34G G39A C55U C61G | ≤ 0.5
A21G U28C A65G | 0.779
A21U C33U A43U C49G G50C C61U C66U | ≤ 0.5
A21U U28G | 0.659
A21G G58A | 1.01
A21U C33U A57U U59C C66U | 0.538
A21G G50A C55U | 0.533
A21U G25C | 1.08
A21U G39C | 0.574
A21U U35A A65C | ≤ 0.5
A21U C30G C61U | ≤ 0.5
A21U C55U G68C | ≤ 0.5

Variant | yeast fitness
A21U C30U G39C A43G C46G U54A C62G | ≤ 0.5
A21U U35A | 0.584
A21U A37G | 0.664
A21G G52C | 0.639
A21U G63C | 0.633
A21U C33U | 0.732
A21U C33G | 0.731
A21U G25A C33U A57U U59C | 0.562
A21G G25C C29A G58A | 0.54
A21U U59G | 0.583
A21U U59C | 0.672
A21U C24U C27A A37C A40U | ≤ 0.5
A21U C24G C29G C49U | ≤ 0.5
A21G U53G | 0.647
A21U C27G C61U | ≤ 0.5
A21U A45U G52A | ≤ 0.5
A21U G23C G58U A65G G67A | ≤ 0.5
A21U A43C | 0.974
A21G U59G U64C A65U | 0.586
A21G G39C C46A | 0.881
A21G G39U C62U | 0.527
A21U C31A G39C C61A | 0.579
A21U C46U C66A | ≤ 0.5
A21G U28A C30U | ≤ 0.5

Variant | yeast fitness
A21U G56A G67U A69C | ≤ 0.5
A21U G25A C60U | ≤ 0.5
A21U C22G C55A | ≤ 0.5
A21U G56A G67A | ≤ 0.5
A21G U47C | 0.921
A21G U47A | 0.822
A21U A45G C62G | 0.996
A21U G25C A43G A65G | 0.609
A21U C55G G56C | ≤ 0.5
A21U C60U | 0.584
A21G G23C U28A | ≤ 0.5
C22A A37C G56C | ≤ 0.5
A21U U35A G44A | ≤ 0.5
A21U G41A A42C U54G | ≤ 0.5
A21G G23A C34G A36U A57C C66U | ≤ 0.5
A21U C22U G25A A57C G68U A69C | 0.599
A21U C62A | 0.613
A21U C62U | 0.716
C22A A36C C55G C61A | 0.611
A21G U53C A57C A69U | 0.597
A21U A37U A65C C66U | ≤ 0.5
A21G G38C A40U G44C G67A A69C | ≤ 0.5
A21G U32C U59G C66U A70C | 0.703
A21U C55U C62G | ≤ 0.5

Variant | yeast fitness
A21U G39C C55A A57C | ≤ 0.5
A21G G23A C31U A45C C60A C66U | ≤ 0.5
A21U C27A | 0.583
A21U C24A A37U G48C | 0.534
A21U C29G A57U A65C | ≤ 0.5
A21U U26A A70C | ≤ 0.5
A21U U32G G51C A70G | ≤ 0.5
A21U C27G C31A C46A G56C | ≤ 0.5
A21G G52A A57G C66G | ≤ 0.5
A21U G25A C29A A36G C46A C55A | ≤ 0.5
A21U C62A G67A A69G | ≤ 0.5
A21G U26G G51C | ≤ 0.5
A21U U28C C31U | 0.637
A21G G39A G44C | ≤ 0.5
A21U G41C A43C U54G A69C | 0.551
A21U C33U A57C | ≤ 0.5
A21U G25A G50A G68U | ≤ 0.5
A21U C24A A43C G48A A69C | ≤ 0.5
A21G G23A C46A | 0.543
A21U U26A U54A A70U | ≤ 0.5
A21G U26A A65C | 0.527
A21U C29G U35G G41C | ≤ 0.5
A21G G56A A65G C66U | 0.638
A21U C30U G48A G67C A69U | ≤ 0.5

Variant | yeast fitness
A21U C27U U53C | ≤ 0.5
A21U A37U A65C | 0.672
A21U C22A G50C G67A | ≤ 0.5
A21U C22U A43C C49A | 0.595
A21U G38C A65C | ≤ 0.5
A21U A36U | 0.592
A21G G56U G58C A69U | ≤ 0.5
A21U G51A C66A | ≤ 0.5
A21U U53A A65C G67A | 0.682
A21U U59A A70U | 0.532
A21G G38C G68C | ≤ 0.5
A21U G48C G63A | ≤ 0.5
A21U A37U A45C G51A G67A | 0.67
A21U G39C U47A | 0.512
A21U C29G C49G A70U | ≤ 0.5
A21G U26C C27G G48C | ≤ 0.5
A21G G44A A45U | 0.914
A21U G23A A42C U59G A69C | ≤ 0.5
C22A A37C A65G C66U | ≤ 0.5
A21U C33A G39C G41C G44C A69C | ≤ 0.5
A21U C24U G56C G63A U64C G67C | ≤ 0.5
A21U C24A C30A C31G A43U U54G C62G | ≤ 0.5
A21G G63C | 0.73
A21G G63A | 0.863

Variant | yeast fitness
A21G G41C A69U | 0.682
A21U C24U C27A U35C A37C A40U G67C | ≤ 0.5
A21U C22U G48A A57U | ≤ 0.5
A21U C24A A45U C62A A69C | ≤ 0.5
A21G G39C A42C | 0.563
A21U C30A U35C A40G | ≤ 0.5
A21U A69G | 0.826
A21U A69U | 0.686
A21G G25C | 1.04
A21U C30G C34U G52A A65C A69U | ≤ 0.5
A21U C49A G50C A57C C66G | 0.561
A21U U26A U54A G63C A65C | 0.554
A21U C24G U47A | ≤ 0.5
A21U A43C A45U C49G C61U | 0.56
A21G G25C C27G A42C | ≤ 0.5
A21U C22U G25A C49A | ≤ 0.5
A21G U64C | 0.864
A21G G48C A57G G63A | ≤ 0.5
A21G G67U | 0.87
A21U G44A G56A | ≤ 0.5
A21U C22G C60G G68A | ≤ 0.5
A21G U54A C62U A65G G68A | ≤ 0.5
A21U C27G C33G C60G | 0.52
A21G G68A | 1.01

Variant | yeast fitness
A21U C33G G58A C66U | ≤ 0.5
A21U C24U G56A | 0.635
A21U C46A C62U C66U | ≤ 0.5
A21U C22G C31U U54A C55U | ≤ 0.5
A21U C34U U35A G39A | 0.594
A21G G23A G58C | 0.537
A21U C30U U32A G63C | ≤ 0.5
A21G G58C A65U | 1.18
A21U G52C C61U | ≤ 0.5
A21U U54A A69U | ≤ 0.5
A21U C22U | 0.546
A21U C22G | 1.01
A21U G39U A43C G63A | ≤ 0.5
A21U A57G | 0.882
A21U A57C | 0.619
A21U C34G C60G | ≤ 0.5
A21U C24U C61U C66U | ≤ 0.5
A21G G25C C27G A42C A43G | ≤ 0.5
A21U C22U G39A C46U C62U | ≤ 0.5
A21U A65G | 0.942
A21U U28A A42C C49G C62U | ≤ 0.5
A21G G39A A70G | 0.872
A21U C27G C30A | 0.514
